Screening data: PubChem BioAssay, several laboratories
The list is not random: actives were taken first. Their share in the collection is about 2.4%.
Myeloid diff 2 – promotes myeloid progenitor differentiation; 360,000 tested, 1% active; ER-HoxA9 myeloid progenitors, lysozyme-GFP differentiation, flow cytometry; calls only at 10 µM;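 active means normalized GFP-positive differentiation at or above the plate's own cutoff, the solvent-only control mean plus 3 SD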;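 further: cells exposed to compound for four days before flow analysis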
MT1-MMP act inh – blocks activation of human MT1-MMP; P50281; HT1080 RFP-PRO-GFP cells, GFP/RFP ratio fluorescence, overnight; percent of plate control window, DMSO zero; GFP/RFP ratio change, % at 20 µM; 360,000 tested, 0.061% active;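 active means GFP/RFP ratio change of at least 30% with cell ATP level not reduced by more than half and red fluorescence within 50% of control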
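system = RFP-PRO-GFP reporter HT1080 cells | dosing = 20 µM single dose, 1% DMSO | timing = overnight cell settling, then overnight compound exposure, 37 °C, 5% CO2 | read-out basis = GFP/RFP fluorescence ratio | controls = DMSO and RFP-L50D-GFP cell wells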
beta cell repl – induces beta-cell replication in MIN6 cells; MIN6 cells proliferation, ATPlite luminescence, 48 h; cells starved in 0.2% serum; 100% = growth in 10% serum; proliferation, % at 10 µM; 330,000 tested, 0.29% active; AID 2380;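 active means compounds whose signal lies at least 3.5 SD above the mean of all wells on their plate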;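 further: 0% = DMSO-treated cells in low-serum medium and 100% = 10% serum control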
DAGLB inh – blocks human DAGLB lipase activity; Q8NCG7; HEK293T DAGLB membrane lysate, EnzChek fluorogenic substrate; inhibition, % at 5.17 µM; 340,000 tested, 0.059% active; in the data active means inhibition above about 34%;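 further: 0% = enzyme with vehicle and 100% = wells lacking enzyme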
SENP1 FRET inh – blocks the human SENP1 SUMO protease catalytic domain. 360,000 tested, 0.21% active. recombinant SENP1 catalytic domain, CyPet-SUMO1-YPet FRET cleavage. AID 624204. inhibition, % at 10 µM;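 active means inhibition at least 30% at 10 µM, raw YFP signal under a set limit, fluorescence ratio 0.5 to 1.5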;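 further: 0% = enzyme with DMSO and 100% = no enzyme wells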
Target sequence (Q9P0U3 419-644 limits assumed): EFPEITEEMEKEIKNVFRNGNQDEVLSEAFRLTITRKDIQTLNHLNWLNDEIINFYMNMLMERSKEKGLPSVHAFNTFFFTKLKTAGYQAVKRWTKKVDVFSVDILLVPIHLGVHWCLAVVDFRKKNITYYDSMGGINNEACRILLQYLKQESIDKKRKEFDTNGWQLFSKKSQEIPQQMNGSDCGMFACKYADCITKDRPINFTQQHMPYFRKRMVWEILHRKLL
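system = hSENP1 catalytic domain, recombinant | reagent = SFCypet-SUMO1-SFYpet substrate at 25 nM | doses = one dose per compound, 10 µM, 0.5% DMSO | incubation = enzyme reaction for 50 min at room temperature, dark | measured by = FRET, CFP and YFP emission | controls = no-enzyme low, enzyme-DMSO high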
NRP1-CendR mod – alters CendR peptide binding to human NRP-1; FAM-RPARPAR peptide binding to NRP-1, fluorescence polarization; inhibition, % at 25 µM; 360,000 tested, 0.85% active;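 active means inhibition or corrected inhibition above about 18%, plus a signal ratio from 0.5 to 1.5, limit read from the data, passing the limit was not always enough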
DAGLB inh conf – DAGLB (human) inhibition, confirmation screen; 190 tested, 73% active; shares compounds with DAGLB inh; inhibition, % at 5.17 µM; AID 504445; HEK293T DAGLB membrane lysate, EnzChek fluorogenic substrate;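 active means mean inhibition over triplicate wells above a set limit taken from the primary lipase screen, cut at about 34% in these data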;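 further: 0% = DAGLB with DMSO and 100% = wells lacking DAGLB enzyme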
SENP1 inh conf – confirmation of human SENP1 SUMO protease inhibitors; shares compounds with SENP1 FRET inh; recombinant SENP1, CyPet-SUMO1-YPet FRET cleavage; inhibition, % at 10 µM; 520 tested, 34% active; AID 651678; in the data active means inhibition mostly above about 35%, no sharp cut-off; inactive means mostly below about 32%;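 further: 0% = enzyme with DMSO and 100% = no enzyme control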
SENP1 kin conf – confirmation of human SENP1 SUMO protease inhibitors, kinetic; AID 651690; 520 tested, 26% active; inhibition, % at 10 µM; shares compounds with SENP1 FRET inh; recombinant SENP1, CyPet-SUMO1-YPet FRET kinetic cleavage; in the data active means inhibition mostly above about 32%, no sharp cut-off; inactive means mostly below about 29%;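 further: 0% = DMSO with enzyme and 100% = no enzyme substrate only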
Myeloid diff CP1 – myeloid differentiation induction | shares compounds with Myeloid diff 2 | ER-HoxA9 myeloid progenitors, GFP/Mac1 double-positive flow | calls only | 2,300 tested, 2% active | AID 651706;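 active means share of green or green-and-red cells above 9 and 9% in run 1 or 4 and 3% in run 2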
GFP autofluor – flagged as fluorescent in myeloid differentiation counter-screen. 2,300 tested, 7.4% active. shares compounds with Myeloid diff 2. fluorescence response, % (no concentration beside the values). AID 651707. ER-HoxA9 myeloid progenitors, no estrogen, GFP autofluorescence flow cytometry; vehicle wells 0%, positive control 100%;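 active means over 5% cells positive for green fluorescent reporter, or over 2% positive for both it and APC stain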;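 further: range taken on the double positive population between DMSO and positive control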
MT1-MMP act val – MT1-MMP (human) activation inhibition, single-concentration validation | 200 tested, 10% active | shares compounds with MT1-MMP act inh | HT1080 RFP-PRO-GFP cells, GFP and RFP fluorescence ratio, overnight | inhibition, % at 20 µM;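 active means inhibition of at least 50% in the primary cell screen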
Active calls of the source: *; i = inactive; · = no result given; + = active, no number.

SMILES	Myeloid diff 2	MT1-MMP act inh	beta cell repl	DAGLB inh	SENP1 FRET inh	NRP1-CendR mod	Myeloid diff CP1	GFP autofluor	others
O=Cc1c(C(=O)O)n(Cc2ccccc2Cl)c2ccccc12	i	-10	-1	3	1	5	·	·
Cc1cc(C)c(Cn2c(C(=O)O)c(C=O)c3ccccc32)c(C)c1	i	-74	-4	-3	97*	88	·	·	SENP1 inh conf=77*;SENP1 kin conf=51*
C=CCN1C(=O)/C(=C/c2ccc(N3CCOCC3)o2)C(=O)NC1=S	i	-60	2	0	40*	-173	·	·	SENP1 inh conf=31;SENP1 kin conf=24
C/C(=N\N1CCCCCC1)c1c(O)n(C2CCCCC2)c(=O)[nH]c1=O	i	2	-1	5	1	-7	·	·
CC(C)(C)NC(=O)Cn1cc(C(=O)c2ccccc2F)c2ccccc21	i	-7	0	-4	1	7	·	·
Cc1ccc(S(=O)(=O)N2Cc3cc(-c4ccccc4)ccc3-n3nncc3C2)cc1	i	-3	·	·	-1	6	·	·
Cn1ccnc1P(=S)(c1nccn1C)c1nccn1C	+	2	-3	-6	5	-1	i	0
CCC(C)C1N=C(c2ccccc2)c2cc(Cl)ccc2N(CC(=O)NCc2ccco2)C1=O (stereo unspecified)	i	2	-1	1	1	0	·	·
COc1ccc(CC(=O)N2CCN(C)CC2)cc1	i	·	-2	0	2	0	i	0
O=C(O)c1cccc2c1NC(C(=O)O)C1CC(Sc3ccccc3[N+](=O)[O-])C(Cl)C21 (stereo unspecified)	i	38*	·	39*	5	14	·	·	DAGLB inh conf=13;MT1-MMP act val=0
CN1C(=O)C(=Cc2ccccc2OS(=O)(=O)c2ccccc2)C(=O)N(C)C1=O	i	-1	-6	0	0	-5	·	·
CC(C)C1(C)N=C(c2ncccc2C(=O)O)NC1=O (stereo unspecified)	i	2	0	3	2	6	·	·
Cc1nc2nc(SCC(=O)N3CCC4(CC3)OCCO4)nn2c(C)c1Cc1ccccc1	i	5	-3	0	2	1	·	·
Cc1ccc(-n2c(O)c(C=Nc3ccc(S(N)(=O)=O)cc3)c(=O)[nH]c2=O)cc1	i	-35	-4	-1	1	-4	·	·
CCN(CC)P(=O)(NC(=O)c1cccn1C)N(CC)CC	i	0	-3	0	0	-1	·	·
Cn1c(O)c(/C=C2\C=Nc3ccccc32)c(=O)n(C)c1=O	i	-25	-3	-2	54*	-157	·	·	SENP1 inh conf=4;SENP1 kin conf=8
CC/C(=N\NC(=O)c1ccccc1Cl)c1c(O)n(C2CCCCC2)c(=O)[nH]c1=O	i	4	0	13	-8	-6	·	·
COc1ccc(N2C(=O)/C(=C/c3ccc(N(C)C)o3)C(=O)NC2=S)cc1	i	-62	2	-3	69*	-187	·	·
O=C1NC(=O)N(CCC2=CCCCC2)C(=O)/C1=C\c1cccs1	i	2	0	22	-1	-38	i	1
CN1C2CNC(=O)CC1C1CCC2C1 (stereo unspecified)	i	1	·	-4	1	-7	·	·
O=C(Nc1cccc(OC(=O)N2CCOCC2)c1)N1CCOCC1	i	11	0	0	1	11	·	·
CC(C)[C@H]1C(=O)N2CCC[C@H]2[C@]2(O)O[C@](NC(=O)[C@@H]3C=C4c5cccc6[nH]cc(c56)C[C@H]4N(C)C3)(C(C)C)C(=O)N12	+	-27	-6	-2	-29	-22	·	·
CCCNC(=O)N1[C@H]2CC[C@@H]1C(C(=O)OC)=C(c1cccc(Cl)c1)C2	i	-1	4	2	-1	3	·	·
Cc1ccccc1C1=NCC(=O)N(CC(=O)NCc2ccco2)c2sc3c(c21)CCCC3	i	-2	-2	0	-2	-22	i	0
O=[N+]([O-])c1ccc(C(=Nc2ccccc2)N2CC2)cc1	i	6	·	2	1	0	·	·
SMILES	Myeloid diff 2	MT1-MMP act inh	beta cell repl	DAGLB inh	SENP1 FRET inh	NRP1-CendR mod	Myeloid diff CP1	GFP autofluor	others
O=C(Nc1cccc(OC(=O)N2CCCCC2)c1)N1CCCCC1	i	8	-2	4	5	15	i	0
CCOC(=O)c1c(NC(=O)c2c(N)n(CCCOC)c3nc4ccccc4nc23)sc2c1CCCC2	i	-6	-4	2	-19	6	i	2
CC(C)OCCCNC(=O)c1c(N)n(CC2CCCO2)c2nc3ccccc3nc12 (stereo unspecified)	+	-11	-3	-12	-24	-4	·	·
CCCNC(=O)c1c(N)n(CC2CCCO2)c2nc3ccccc3nc12 (stereo unspecified)	i	-13	-2	1	-26	13	·	·
COc1ccc(OC)c(-n2c(O)c(/C=C3\C(C)=Nc4ccccc43)c(=O)[nH]c2=O)c1	i	-55	0	·	82*	-84	·	·	SENP1 inh conf=10;SENP1 kin conf=12
CCOC(=O)[C@]12Cc3ccccc3[C@H]1N(Cc1ccccc1)C(=O)c1ccccc12	i	-1	·	-5	0	5	·	·
NC(N)=N/N=C/c1cn(-c2ccccc2)nc1-c1cccs1	i	5	-6	4	3	16	·	·
Cc1ccc(C(=O)COC(=O)Cc2ccccc2)cc1	i	1	5	-13	4	-63	·	·
CCN(CC)c1ccc(/C=C2\C(=O)NC(=S)N(c3ccc(OC)cc3OC)C2=O)o1	+	-104	-1	-3	78*	-1	·	·
COc1ccccc1N1CCN(Cc2ccccc2Cl)CC1	i	0	4	-3	35*	11	·	·	SENP1 inh conf=-4;SENP1 kin conf=2
